From ChEMBL document CHEMBL4732095, “Novel naphthylamide derivatives as dual-target antifungal inhibitors: Design, synthesis and biological evaluation” (Eur J Med Chem, 2021)

Tests used:
Type in all cases: functional
[1] = tested on: Aspergillus fumigatus; test: Antifungal activity against Aspergillus fumigatus KM8001 assessed as inhibition of microbial growth by NCCLS protocol based method
Procedure, shortened: (§1)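 Broth MIC50 determined following NCCLS guidelines in Sabouraud medium, with fungal suspension in 24-well format. Compound tested at 0.0625, 0.125, 0.5, 1, 2, 4, 8 and 16 μg/mL. Plates cultured statically at 35 °C. MIC50 is the lowest concentration giving 50% growth inhibition. Naftifine and fluconazole served as positive controls.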

[2] = tested on: Candida tropicalis; test: Antifungal activity against Candida tropicalis ATCC 1369 assessed as inhibition of microbial growth by NCCLS protocol based method; procedure, shortened: as §1
[3] = tested on: Candida albicans; test: Antifungal activity against Candida albicans ATCC 10231 assessed as inhibition of microbial growth by NCCLS protocol based method; procedure, shortened: as §1
[4] = tested on: Pichia kudriavzevii; test: Antifungal activity against Candida krusei ATCC 6258 assessed as inhibition of microbial growth by NCCLS protocol based method; procedure, shortened: as §1
[5] = tested on: Nakaseomyces glabratus; test: Antifungal activity against Candida glabrata ATCC 0001 assessed as inhibition of microbial growth by NCCLS protocol based method; procedure, shortened: as §1

Row | Compound | MIC50 [1] [µg/mL] | MIC50 [2] [µg/mL] | MIC50 [3] [µg/mL] | MIC50 [4] [µg/mL] | MIC50 [5] [µg/mL]
1 | O=C(NC(Cn1ccnc1)C(=O)NCc1ccccc1)c1cccc2ccccc12 (stereo not given) | 8 | 0.25 | 0.5 | 1 | 0.5
2 | O=C(NC(Cn1ccnc1)C(=O)NC1CCCC1)c1ccc2ccccc2c1 (stereo not given) | 8 | 0.5 | 0.25 | 1 | 0.25
3 | O=C(CNC(=O)c1ccc2ccccc2c1)NC(Cn1ccnc1)C(=O)c1ccccc1 (stereo not given) | > 16 | 0.25 | 0.25 | 0.5 | 1
4 | CN(CC(=O)NC(Cn1ccnc1)C(=O)c1ccccc1)C(=O)c1ccc2ccccc2c1 (stereo not given) | 8 | 0.25 | 0.125 | 0.25 | 0.25
5 | O=C(CNC(=O)c1cccc2ccccc12)NC(Cn1ccnc1)C(=O)c1ccccc1 (stereo not given) | 8 | 0.125 | 0.25 | 0.5 | 0.25
6 | O=C(NC(Cn1ccnc1)C(=O)NC1CCCCC1)c1ccc2ccccc2c1 (stereo not given) | > 16 | 0.5 | 0.5 | 0.5 | 0.25
7 | CN(CC(=O)Nc1ccncc1)C(=O)c1cccc2ccccc12 | 8 | 1 | 0.5 | 0.5 | 0.5
8 | CC(C)C(NC(=O)c1cccc2ccccc12)C(=O)NC(Cn1ccnc1)C(=O)c1ccccc1 (stereo not given) | > 16 | 0.5 | 0.25 | 1 | 0.5
9 | CC(C)C(NC(=O)c1ccc2ccccc2c1)C(=O)NC(Cn1ccnc1)C(=O)c1ccccc1 (stereo not given) | > 16 | 0.5 | 0.5 | 1 | 1
10 | O=C(NC(Cn1ccnc1)C(=O)NC1CCCC1)c1cccc2ccccc12 (stereo not given) | > 16 | 0.5 | 0.5 | 0.5 | 2
11 | Cc1ccc(NC(=O)C(Cn2ccnc2)NC(=O)c2cccc3ccccc23)cc1 (stereo not given) | > 16 | 0.5 | 0.25 | 0.5 | 0.25
12 | CN(CC(=O)NCc1ccncc1)C(=O)c1ccc2ccccc2c1 | 8 | 1 | 0.25 | 0.5 | 2
13 | CN(CC(=O)NC(Cn1ccnc1)C(=O)c1ccccc1)C(=O)c1cccc2ccccc12 (stereo not given) | 8 | 0.25 | 0.5 | 0.5 | 0.25
